Test results taken from ChEMBL document CHEMBL1166015, “Design, synthesis, and docking of highly hypolipidemic agents: Schizosaccharomyces pombe as a new model for evaluating alpha-asarone-based HMG-CoA reductase inhibitors” (Bioorg Med Chem, 2010).

How the values were obtained:
Mus musculus [1] = experiment: Hypolipidemic activity in ICR mouse assessed as decrease in Tyloxapol-induced LDL-cholesterol level at 50 mg/kg, ip administered 1 hr before Tyloxapol challenge and 22, 48 hrs after Tyloxapol challenge measured after 22 hrs relative to control; type: functional; set-up: scale not given: the % may be the effect or the level left; settings: route oral, in the assay text read “po administered” for “ip administered”
Method in brief: (§1)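 Male ICR mice (24–27 g), groups of six. Hyperlipidemia induced by ip Tyloxapol (Triton WR 1339) 400 mg/kg in water. Drug given at 5 mL/kg 1 h before and 22 and 48 h after injection; vehicle controls. Blood drawn 22 h post-injection by periorbital bleeding. Serum total cholesterol, HDL-C and triglycerides measured on an automatic analyzer; LDL-C by the Friedewald equation. Values are % of the Tyloxapol group, mean ± SE.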

Mus musculus [2] = experiment: Hypolipidemic activity in high cholesterol diet fed ICR mouse assessed as reduction of LDL cholesterol level at 100 mg/kg/day, po after 12 hrs of last cholesterol challenge relative to control; set-up: scale not given: the % may be the effect or the level left
Mus musculus [3] = experiment: Hypolipidemic activity in ICR mouse assessed as decrease in Tyloxapol-induced triglyceride level at 50 mg/kg, ip administered 1 hr before Tyloxapol challenge and 22, 48 hrs after Tyloxapol challenge measured after 22 hrs relative to control; type: functional; set-up: scale not given: the % may be the effect or the level left; settings: route intraperitoneal; method in brief: as §1
Mus musculus [4] = experiment: Hypolipidemic activity in high cholesterol diet fed ICR mouse assessed as reduction of HDL cholesterol level at 50 mg/kg/day, po after 12 hrs of last cholesterol challenge relative to control; set-up: scale not given: the % may be the effect or the level left
Mus musculus [5] = experiment: Hypolipidemic activity in high cholesterol diet fed ICR mouse assessed as reduction of triglyceride level at 100 mg/kg/day, po after 12 hrs of last cholesterol challenge relative to control; set-up: scale not given: the % may be the effect or the level left
Mus musculus [6] = experiment: Hypolipidemic activity in high cholesterol diet fed ICR mouse assessed as reduction of HDL cholesterol level at 100 mg/kg/day, po after 12 hrs of last cholesterol challenge relative to control; set-up: scale not given: the % may be the effect or the level left
Mus musculus [7] = experiment: Hypolipidemic activity in ICR mouse assessed as decrease in Tyloxapol-induced triglyceride level at 100 mg/kg, ip administered 1 hr before Tyloxapol challenge and 22, 48 hrs after Tyloxapol challenge measured after 22 hrs relative to control; type: functional; set-up: scale not given: the % may be the effect or the level left; settings: route intraperitoneal; method in brief: as §1
Mus musculus [8] = experiment: Hypolipidemic activity in ICR mouse assessed as decrease in Tyloxapol-induced HDL-cholesterol level at 50 mg/kg, ip administered 1 hr before Tyloxapol challenge and 22, 48 hrs after Tyloxapol challenge measured after 22 hrs relative to control; type: functional; set-up: scale not given: the % may be the effect or the level left; settings: route oral, in the assay text read “po administered” for “ip administered”; method in brief: as §1
[9] = biological target: T1, 3-hydroxy-3-methylglutaryl-coenzyme A reductase (Schizosaccharomyces pombe 972h-, UniProt Q10283); experiment: Inhibition of Schizosaccharomyces pombe HMG-CoA reductase by spectrophotometry; settings: read-out: IC50
T1 sequence (Q10283 whole entry): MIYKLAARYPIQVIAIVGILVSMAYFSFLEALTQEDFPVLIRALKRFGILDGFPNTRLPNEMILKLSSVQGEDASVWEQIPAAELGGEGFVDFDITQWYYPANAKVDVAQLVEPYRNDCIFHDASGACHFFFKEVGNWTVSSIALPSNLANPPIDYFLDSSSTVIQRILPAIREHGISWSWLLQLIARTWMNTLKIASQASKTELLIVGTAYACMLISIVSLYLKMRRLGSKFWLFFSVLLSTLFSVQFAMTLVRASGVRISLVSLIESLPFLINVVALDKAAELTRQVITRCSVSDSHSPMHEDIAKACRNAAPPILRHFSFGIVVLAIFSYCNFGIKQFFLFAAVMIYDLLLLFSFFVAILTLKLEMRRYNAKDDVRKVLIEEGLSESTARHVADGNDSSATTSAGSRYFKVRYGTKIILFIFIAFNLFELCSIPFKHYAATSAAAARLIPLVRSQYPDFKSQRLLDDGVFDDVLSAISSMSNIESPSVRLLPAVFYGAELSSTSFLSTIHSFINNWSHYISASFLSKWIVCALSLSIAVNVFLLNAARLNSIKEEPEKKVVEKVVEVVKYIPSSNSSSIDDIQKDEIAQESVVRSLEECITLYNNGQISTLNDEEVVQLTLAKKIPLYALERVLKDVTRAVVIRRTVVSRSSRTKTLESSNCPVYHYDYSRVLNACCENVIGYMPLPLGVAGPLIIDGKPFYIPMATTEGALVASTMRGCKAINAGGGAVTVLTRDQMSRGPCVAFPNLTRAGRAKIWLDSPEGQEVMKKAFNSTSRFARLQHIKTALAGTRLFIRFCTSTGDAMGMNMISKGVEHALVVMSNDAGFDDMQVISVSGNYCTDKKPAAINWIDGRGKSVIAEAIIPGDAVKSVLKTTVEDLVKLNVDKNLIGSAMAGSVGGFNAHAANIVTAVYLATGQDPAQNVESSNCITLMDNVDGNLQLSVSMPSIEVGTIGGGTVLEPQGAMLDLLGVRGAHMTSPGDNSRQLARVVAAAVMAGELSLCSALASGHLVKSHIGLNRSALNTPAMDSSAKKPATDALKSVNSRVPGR
Method in brief: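 Membrane HMGR partially purified from S. pombe 972 h (YPD, 28 °C, 48 h) via centrifugation, Triton X-100 solubilization, 65 °C heat step, ammonium sulfate and calcium phosphate gel. Enzyme activated 37 °C 30 min, pre-incubated with compound (DMSO stocks 1–5 mM) 30 min at 37 °C. Assay: 200 µg enzyme, 0.13 mM HMG-CoA, 50 mM Tris-HCl pH 7.5; started with 0.13 mM NADPH; A340 decrease over 2 min; triplicate; IC50 derived.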

Mus musculus [10] = experiment: Hypolipidemic activity in high cholesterol diet fed ICR mouse assessed as reduction of total cholesterol level at 100 mg/kg/day, ip after 12 hrs of last cholesterol challenge relative to control; type: functional; set-up: scale not given: the % may be the effect or the level left; settings: route intraperitoneal
Method in brief: (§2)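 Male ICR mice (24–27 g), six per group, were fed a high-cholesterol diet ad libitum for 6 days (1.0% cholesterol, 0.5% sodium cholate, 5% butter, 30% sucrose, 10% casein, 53.5% chow). Basal-diet mice served as controls. Dosing was 5 mL/kg and solutions were made fresh. Mice were fasted 12 h before sacrifice and bled periorbitally. Serum TC, HDL-C and TG were read on an analyzer, with LDL-C by Friedewald.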

Mus musculus [11] = experiment: Hypolipidemic activity in high cholesterol diet fed ICR mouse assessed as reduction of LDL cholesterol level at 50 mg/kg/day, po after 12 hrs of last cholesterol challenge relative to control; set-up: scale not given: the % may be the effect or the level left
Mus musculus [12] = experiment: Hypolipidemic activity in high cholesterol diet fed ICR mouse assessed as reduction of total cholesterol level at 50 mg/kg, ip after 12 hrs of last cholesterol challenge relative to control; type: functional; set-up: scale not given: the % may be the effect or the level left; settings: route intraperitoneal; method in brief: as §2
Mus musculus [13] = experiment: Hypolipidemic activity in ICR mouse assessed as decrease in Tyloxapol-induced total cholesterol level at 50 mg/kg, ip administered 1 hr before Tyloxapol challenge and 22, 48 hrs after Tyloxapol challenge measured after 22 hrs relative to control; type: functional; set-up: scale not given: the % may be the effect or the level left; settings: route oral, in the assay text read “po administered” for “ip administered”; method in brief: as §1
Mus musculus [14] = experiment: Hypolipidemic activity in ICR mouse assessed as decrease in Tyloxapol-induced LDL-cholesterol level at 100 mg/kg, ip administered 1 hr before Tyloxapol challenge and 22, 48 hrs after Tyloxapol challenge measured after 22 hrs relative to control; type: functional; set-up: scale not given: the % may be the effect or the level left; settings: route oral, in the assay text read “po administered” for “ip administered”; method in brief: as §1
Mus musculus [15] = experiment: Hypolipidemic activity in ICR mouse assessed as decrease in Tyloxapol-induced HDL-cholesterol level at 100 mg/kg, ip administered 1 hr before Tyloxapol challenge and 22, 48 hrs after Tyloxapol challenge measured after 22 hrs relative to control; type: functional; set-up: scale not given: the % may be the effect or the level left; settings: route intraperitoneal; method in brief: as §1
Mus musculus [16] = experiment: Hypolipidemic activity in high cholesterol diet fed ICR mouse assessed as reduction of triglyceride level at 50 mg/kg/day, po after 12 hrs of last cholesterol challenge relative to control; set-up: scale not given: the % may be the effect or the level left
Mus musculus [17] = experiment: Hypolipidemic activity in ICR mouse assessed as decrease in Tyloxapol-induced total cholesterol level at 100 mg/kg, ip administered 1 hr before Tyloxapol challenge and 22, 48 hrs after Tyloxapol challenge measured after 22 hrs relative to control; type: functional; set-up: scale not given: the % may be the effect or the level left; settings: route oral, in the assay text read “po administered” for “ip administered”; method in brief: as §1

- IC50 [9]: 92.9 µM
Compound: CCCc1cc(OC)c(OCC(=O)OC)cc1N
- Activity (Mus musculus [1]): -24.22%
- Activity (Mus musculus [2]): -31.54%
- Activity (Mus musculus [3]): -15.45%
- Activity (Mus musculus [4]): -36.04%
- Activity (Mus musculus [5]): -24.98%
- Activity (Mus musculus [6]): -39.58%
- Activity (Mus musculus [7]): -22.14%
- Activity (Mus musculus [8]): -11.21%
- Activity (Mus musculus [10]): -49.47%
- Activity (Mus musculus [11]): -41.1%
- Activity (Mus musculus [12]): -41.4%
- Activity (Mus musculus [13]): -69.1%
- Activity (Mus musculus [14]): -37.31%
- Activity (Mus musculus [15]): -26.23%
- Activity (Mus musculus [16]): -12.22%
- Activity (Mus musculus [17]): -59.67%
